{
  "source": "ChEMBL document CHEMBL1122835",
  "about": "“Synthesis and pharmacology of the potent angiotensin-converting enzyme inhibitor N-[1(S)-(ethoxycarbonyl)-3-phenylpropyl]-(S)-alanyl-(S)-pyroglutamic acid” (J Med Chem, 1985)",
  "key": {"Rattus norvegicus [1]": {"test_system": "Rattus norvegicus", "assay": "Activity against the bradykinin Response in anesthetized normotensive rat, administered intravenously at dose 0.090 mg/kg", "format": "functional", "details": "dose 0.09 mg/kg; route intravenous", "method_in_brief": "(§1)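 Anesthetized (pentobarbital/barbital ip) male Charles River CD rats, 380–500 g, kept at 37 °C. Femoral artery blood pressure recorded. Control depressor response to bradykinin 1 μg/kg iv, then cumulative iv drug in 0.9% saline (1 mL/kg), 0.0033–0.27 mg/kg. Bk challenge 5 min after each dose. ED50 = dose giving a 50% change from control, by linear regression; N = 8.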"}, "Rattus norvegicus [2]": {"test_system": "Rattus norvegicus", "assay": "Hypotensive activity was determined in low-sodium treated rat, dose 3 mg/kg administered orally at 5 hr", "format": "functional", "details": "route oral", "method_in_brief": "(§2)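 Male CD rats, 11 weeks old, kept on a sodium-deficient diet for 3 weeks and fasted overnight, were dosed orally with aqueous solutions (5 mL/kg), water as control. Systolic pressure measured by tail cuff at the stated post-dose time. ANOVA with Duncan's test.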"}, "Rattus norvegicus [3]": {"test_system": "Rattus norvegicus", "assay": "Effect on systolic blood pressure was determined in renal hypertensive rat, administered orally at a dose 30 mg/kg", "format": "functional, Artery", "details": "route oral", "method_in_brief": "(§3)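 Renal hypertensive rats were prepared by clipping the left renal artery (0.22-mm clip) in 4-week-old male CD rats and held 6 weeks. Overnight-fasted rats were dosed orally with aqueous solution (5 mL/kg), water as control. Tail-cuff systolic pressure and heart rate measured 2 h post-dose. ANOVA with Duncan's test; ED30 by linear regression.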"}, "Rattus norvegicus [4]": {"species_on_record": "Rattus norvegicus", "assay": "Effective dose was determined to increase the vasoResponse in rat", "format": "functional", "method_in_brief": "as §1"}, "Rattus norvegicus [5]": {"test_system": "Rattus norvegicus", "assay": "Effect on vasopressor response caused by angiotensin I (AI) in anesthetized normotensive rat, administered intravenously at dose 0.27 mg/kg", "format": "functional", "details": "route intravenous", "method_in_brief": "(§4)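 Male Charles River CD rats, 380–500 g, anesthetized with pentobarbital Na 15 mg/kg plus barbital 220 mg/kg ip, held at 37 °C. Femoral artery pressure recorded. AI 0.3 μg/kg and AII 0.1 μg/kg given iv as challenges. Cumulative iv drug in saline, 0.01–0.81 mg/kg, each dose followed by AI/AII challenges at 5-min intervals. ED50 = 50% change from control response, by linear regression.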"}, "Rattus norvegicus [6]": {"test_system": "Rattus norvegicus", "assay": "Effect on vasopressor response caused by angiotensin I (AI) in anesthetized normotensive rat, administered intravenously at dose 0.030 mg/kg", "format": "functional", "details": "dose 0.03 mg/kg; route intravenous", "method_in_brief": "as §4"}, "Canis familiaris [7]": {"test_system": "Canis familiaris", "assay": "Effect on pressor response of angiotensin II in anesthetized dog, dose 0.1 mg/kg administered intravenously", "format": "functional, Canis lupus familiaris", "details": "route intravenous", "method_in_brief": "(§5)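 Mongrel dogs, 7.3–15.5 kg, anesthetized with barbital/pentobarbital iv, tracheotomized and vagotomized, n = 4. Cumulative iv doses in saline (0.2 mL/kg) spaced 30 min apart. AI and AII 1 μg/kg iv challenges given after each dose; the second pre-dose set served as control.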"}, "Rattus norvegicus [8]": {"test_system": "Rattus norvegicus", "assay": "Change in heart rate was determined in renal hypertensive rat, administered orally at a dose 3 mg/kg", "format": "functional", "details": "route oral", "method_in_brief": "as §3"}, "Rattus norvegicus [9]": {"test_system": "Rattus norvegicus", "assay": "Change in heart rate was determined at a dose 3 mg/kg", "format": "functional", "method_in_brief": "(§6)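 Male SHR, 13 weeks old, given HCTZ 25 mg/kg po in 0.25% methylcellulose daily for 3 days. Drug given orally in water (5 mL/kg) 1 h after the third dose. Tail-cuff systolic pressure and pulse-count heart rate taken 1.5 h later after 20 min warming at 38 °C. ANOVA with Duncan's test; ED30 by linear regression.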"}, "Rattus norvegicus [10]": {"test_system": "Rattus norvegicus", "assay": "Change in heart rate was determined in renal hypertensive rat, administered orally at a dose 30 mg/kg", "format": "functional", "details": "route oral", "method_in_brief": "as §3"}, "Rattus norvegicus [11]": {"test_system": "Rattus norvegicus", "assay": "Change in heart rate was determined at a dose 30 mg/kg", "format": "functional", "method_in_brief": "as §6"}, "Rattus norvegicus [12]": {"test_system": "Rattus norvegicus", "assay": "Percent decrease in angiotensin I pressor response was measured in rat, administered intravenously at dose 0.030 mg/kg", "format": "functional", "details": "dose 0.03 mg/kg; route intravenous", "method_in_brief": "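Anesthetized (pentobarbital Na 15 mg/kg + barbital 220 mg/kg ip), tracheotomized male Charles River CD rats, 380–500 g, femoral cannulas, heated board at 37 °C. Control pressor responses to angiotensin I 0.3 μg/kg then angiotensin II 0.1 μg/kg iv; drug iv in 0.9% saline (free base), AI and AII repeated at 5-min intervals, cumulative 0.01–0.81 mg/kg. Peak arterial pressure rise versus control.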"}, "Rattus norvegicus [13]": {"test_system": "Rattus norvegicus", "assay": "Hypotensive activity was determined in low-sodium treated rat, dose 30 mg/kg administered orally at 2 hr", "format": "functional", "details": "route oral", "method_in_brief": "as §2"}, "Canis familiaris [14]": {"test_system": "Canis familiaris", "assay": "Effect on pressor response of angiotensin II in conscious dog at 60-65 min, dose 0.5 mg/kg administered orally", "format": "functional, Canis lupus familiaris", "details": "route oral", "method_in_brief": "(§7)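 Conscious fasted mongrel dogs of both sexes, 6.8–15.3 kg, with femoral cannulas. Drug given orally in 0.25% methylcellulose with 3% glycerin (2 mL/kg), n = 4 per dose. AI 0.3, AII 0.1 and NE 1 μg/kg iv challenges. The second pre-dose set served as control; response measured at 60–65 min post-dose.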"}, "Rattus norvegicus [15]": {"test_system": "Rattus norvegicus", "assay": "Hypotensive activity was determined in low-sodium treated rat, dose 10 mg/kg administered orally at 5 hr", "format": "functional", "details": "route oral", "method_in_brief": "as §2"}, "Rattus norvegicus [16]": {"species_on_record": "Rattus norvegicus", "assay": "Dose required to reduce systolic blood pressure by 30 mmHg", "format": "functional", "details": "Artery", "method_in_brief": "as §6"}, "Rattus norvegicus [17]": {"test_system": "Rattus norvegicus", "assay": "Effect on vasopressor response caused by angiotensin I (AI) in anesthetized normotensive rat, administered intravenously at dose 0.090 mg/kg", "format": "functional", "details": "dose 0.09 mg/kg; route intravenous", "method_in_brief": "as §4"}, "Canis familiaris [18]": {"test_system": "Canis familiaris", "assay": "Effect on pressor response of angiotensin II in anesthetized dog, dose 0.3 mg/kg administered intravenously", "format": "functional, Canis lupus familiaris", "details": "route intravenous", "method_in_brief": "as §5"}, "Rattus norvegicus [19]": {"test_system": "Rattus norvegicus", "assay": "Effect on systolic blood pressure was determined in renal hypertensive rat, administered orally at a dose 100 mg/kg", "format": "functional, Artery", "details": "route oral", "method_in_brief": "as §3"}, "Rattus norvegicus [20]": {"test_system": "Rattus norvegicus", "assay": "Hypotensive activity was determined in low-sodium treated rat, dose 3 mg/kg administered orally at 2 hr", "format": "functional", "details": "route oral", "method_in_brief": "as §2"}, "Rattus norvegicus [21]": {"test_system": "Rattus norvegicus", "assay": "Effective dose to produce ACE inhibition in rat, administered intravenously", "format": "functional", "details": "iv", "method_in_brief": "as §4"}, "Canis familiaris [22]": {"test_system": "Canis familiaris", "assay": "Effect on pressor response of angiotensin I in conscious dog at 60-65 min, dose 2 mg/kg administered orally", "format": "functional, Canis lupus familiaris", "details": "route oral", "method_in_brief": "as §7"}, "Canis familiaris [23]": {"test_system": "Canis familiaris", "assay": "Effect on pressor response of angiotensin I in anesthetized dog, dose 0.1 mg/kg administered intravenously", "format": "functional, Canis lupus familiaris", "details": "route intravenous", "method_in_brief": "as §5"}, "Rattus norvegicus [24]": {"test_system": "Rattus norvegicus", "assay": "Decrease in systolic blood pressure of Spontaneous Hypertensive Rats (SHR) pretreated with hydrochlorothiazide upon oral administration at 3 mm/kg", "format": "functional, Artery", "method_in_brief": "as §6"}, "Rattus norvegicus [25]": {"test_system": "Rattus norvegicus", "assay": "Percent change was determined in bradykinin depressor response in anesthetized normotensive rat, administered intravenously at dose 0.030 mg/kg", "format": "functional", "details": "dose 0.03 mg/kg; route intravenous", "method_in_brief": "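Male Charles River CD rats (380–500 g), pentobarbital Na 15 mg/kg plus barbital 220 mg/kg ip, tracheotomized, femoral artery/vein cannulated, kept at 37 °C. Control bradykinin 1 μg/kg iv depressor response, separate from angiotensin tests; drug iv in 0.9% saline (1 mL/kg, free base) 10 min later, Bk 5 min after each cumulative dose (0.0033–0.27 mg/kg). Maximum fall in arterial pressure versus control response; N = 8.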"}, "Rattus norvegicus [26]": {"test_system": "Rattus norvegicus", "assay": "Decrease in systolic blood pressure of Spontaneous Hypertensive Rats (SHR) pretreated with hydrochlorothiazide upon oral administration at 30 mm/kg", "format": "functional, Artery", "method_in_brief": "as §6"}, "[27]": {"assay": "Half life was determined", "format": "ADME", "details": "rat", "method_in_brief": "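Rats anesthetized with pentobarbital/barbital received a single iv dose, 0.2 or 0.08 mg/kg. AI 0.3 μg/kg iv given at 5 min, then every 10 min for 210 min. Half-life = time for the AI pressor response to fall to 50% of its peak inhibition.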"}, "Canis familiaris [28]": {"test_system": "Canis familiaris", "assay": "Effect on pressor response of angiotensin II in conscious dog at 60-65 min, dose 1 mg/kg administered orally", "format": "functional, Canis lupus familiaris", "details": "route oral", "method_in_brief": "as §7"}},
  "data": [
    {"smiles": "CCOC(=O)[C@H](CCc1ccccc1)N[C@@H](C)C(=O)N1C(=O)CC[C@H]1C(=O)O", "values": [
      {"measurement": "Response", "setting": "Rattus norvegicus [1]", "result": -61, "unit": "mmHg"},
      {"measurement": "Activity", "setting": "Rattus norvegicus [2]", "result": 153, "unit": "mmHg"},
      {"measurement": "Activity", "setting": "Rattus norvegicus [3]", "result": 204, "unit": "mmHg"},
      {"measurement": "ED50", "setting": "Rattus norvegicus [4]", "result": 0.012, "unit": "mg/kg"},
      {"measurement": "Response", "setting": "Rattus norvegicus [5]", "result": 18, "unit": "mmHg"},
      {"measurement": "Response", "setting": "Rattus norvegicus [6]", "result": 39, "unit": "mmHg"},
      {"measurement": "Blood pressure", "setting": "Canis familiaris [7]", "result": 64, "unit": "mmHg"},
      {"measurement": "Heart rate", "setting": "Rattus norvegicus [8]", "result": 460, "unit": "beats min-1"},
      {"measurement": "Heart rate", "setting": "Rattus norvegicus [9]", "result": 374, "unit": "beats min-1"},
      {"measurement": "Heart rate", "setting": "Rattus norvegicus [10]", "result": 481, "unit": "beats min-1"},
      {"measurement": "Heart rate", "setting": "Rattus norvegicus [11]", "result": 381, "unit": "beats min-1"},
      {"measurement": "Decrease", "setting": "Rattus norvegicus [12]", "result": 19, "unit": "%"},
      {"measurement": "Activity", "setting": "Rattus norvegicus [13]", "result": 135, "unit": "mmHg"},
      {"measurement": "Blood pressure", "setting": "Canis familiaris [14]", "result": 48, "unit": "mmHg"},
      {"measurement": "Activity", "setting": "Rattus norvegicus [15]", "result": 143, "unit": "mmHg"},
      {"measurement": "ED30", "setting": "Rattus norvegicus [16]", "result": 3.5, "unit": "mg/kg"},
      {"measurement": "Response", "setting": "Rattus norvegicus [17]", "result": 33, "unit": "mmHg"},
      {"measurement": "Blood pressure", "setting": "Canis familiaris [18]", "result": 68, "unit": "mmHg"},
      {"measurement": "Activity", "setting": "Rattus norvegicus [19]", "result": 186, "unit": "mmHg"},
      {"measurement": "Activity", "setting": "Rattus norvegicus [20]", "result": 154, "unit": "mmHg"},
      {"measurement": "ED50", "setting": "Rattus norvegicus [21]", "result": 0.13, "unit": "mg/kg"},
      {"measurement": "Blood pressure", "setting": "Canis familiaris [22]", "result": 8, "unit": "mmHg"},
      {"measurement": "Blood pressure", "setting": "Canis familiaris [23]", "result": 60, "unit": "mmHg"},
      {"measurement": "Blood pressure", "setting": "Rattus norvegicus [24]", "result": 211, "unit": "mmHg"},
      {"measurement": "Change", "setting": "Rattus norvegicus [25]", "result": 69, "unit": "%"},
      {"measurement": "Blood pressure", "setting": "Rattus norvegicus [26]", "result": 190, "unit": "mmHg"},
      {"measurement": "half-life", "setting": "[27]", "result": 2, "unit": "h"},
      {"measurement": "Blood pressure", "setting": "Canis familiaris [28]", "result": 48, "unit": "mmHg"}
    ]}
  ]
}
